RanGTP-Imp inh: disruptors of Ran-importin-beta complex formation – biochemical, FRET, CFP-Ran, YFP-importin-beta, homogeneous, primary screen; cell-free CFP-Ran/YFP-importin-beta FRET ratio; inhibition, % (test concentration not listed); 1.1% of 300,000 active; AID 2216;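 active = more than half of the replicate wells show a fall in the fluorescence ratio signal beyond about 16%, limit read from the data, passing the limit was not always enough; inconclusive = exactly half of the replicate wells pass the set limit; inactive = fewer than half of replicates pass the limit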;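 also: 0% = DMSO wells and 100% = Ran loaded with GDP instead of GTP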
Wee1 degr inh: human Wee1 degradation inhibition, primary screen | P30291 | HeLa Luc-Wee1K328M stability, luciferase luminescence; 100% = proteasome inhibitor MG132 effect | reporter increase, % at 5 µM | 1.2% of 220,000 active | AID 1321;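 active = activation above the mean of all tested compounds plus 3 SD, set per screening run, cut at about 8.8% in these data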;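 also: cells exposed to compound for 20 h before luminescence read; 0% = DMSO alone and 100% = MG132 at 30 µM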
AI-2 QS mod: modulators of Vibrio harveyi AI-2 quorum sensing system | 0.4% of 300,000 active | Vibrio harveyi JMH597 AI-2 luminescence/OD600 ratio, 9 h; active compounds read low; strain lacks LuxN and CqsS sensors; 0 = neutral-control median | activity change, % at 7.5 µM; in the data active = activity change below about -75%, passing the limit was not always enough; inconclusive = no clear call, values can overlap the other calls;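 also: luminescence divided by OD600 gain over 9 h not by final OD600 alone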
KLK7 zymogen act: proKLK7 (human) activation, primary screen. 0.9% of 370,000 active. purified proKLK7, EDANS-DABCYL substrate fluorescence; 100% is mature enzyme control, 0% vehicle. activation, % at 7 µM. P49862;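 active = activation above the mean of all tested compounds plus 3 SD, computed per campaign excluding outliers beyond control limits, cut at about 13% in these data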
Target sequence (P49862 whole entry, looked up): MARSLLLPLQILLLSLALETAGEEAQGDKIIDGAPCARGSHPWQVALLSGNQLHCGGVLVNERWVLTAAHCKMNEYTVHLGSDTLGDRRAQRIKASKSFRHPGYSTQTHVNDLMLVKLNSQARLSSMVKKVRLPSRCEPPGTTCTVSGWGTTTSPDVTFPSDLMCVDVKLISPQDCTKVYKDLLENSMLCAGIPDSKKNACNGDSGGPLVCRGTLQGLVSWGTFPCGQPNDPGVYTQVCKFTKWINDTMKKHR
Runt-SMMHC FRET: blocks binding of human RUNX1 Runt domain to CBFb-SMMHC; Cerulean-Runt/Venus-CBFb-SMMHC FRET ratio 530/480, 1 h; inhibition, % at 20 µM; 0.74% of 220,000 active;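 active = mean inhibition across duplicate retests at 20 µM reaching about 50%, limit read from the data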;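 also: 0% = DMSO wells and 100% = wells with excess untagged CBFb-SMMHC; inhibitors lower the FRET ratio by blocking Runt binding to CBFb-SMMHC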
Runt-CBFb FRET: inhibitors of human RUNX1 Runt domain binding to CBFb; Q01196+Q13951; Cerulean-Runt/Venus-CBFb FRET ratio 530/480, 1 h; inhibition, % at 20 µM; 0.46% of 220,000 active;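 active = inhibition over about 50% at 20 µM in the single-dose screen, limit read from the data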;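 also: 0% = DMSO wells and 100% = excess unlabeled CBFb competitor control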
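Assay system: Cerulean-Runt domain fusion protein, energy donor; Signal: fluorescence energy transfer, 422 nm excitation, 530/480 nm emission; Timing: 1 h compound exposure, room temperature; Control set: unlabeled CBFb; Medium: Tris buffer pH 7.5 with salts and BSA; Compound: single test concentration of 20 µM, 1% DMSO final; Probe or stimulus: Venus-CBFb 100 nM.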
JMH597 growth: retest Vibrio harveyi JMH597 growth inhibition; shares compounds with AI-2 QS mod; OD600 absorbance, 9 h; lacks LuxN and CqsS sensors; growth inhibition, % at 7.5 µM; 1% of 750 active;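 active = every replicate shows growth inhibition above 50%; inconclusive = at least half, but not all, replicates pass that cutoff; inactive = fewer than half of replicates pass it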
BB721 const-QS lum: retest counter-screen: luminescence loss in constitutive-on quorum sensing strain BB721; AID 2727; shares compounds with AI-2 QS mod; inhibition, % at 7.5 µM; 95% of 750 active; Vibrio harveyi BB721 luminescence, 9 h;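 active = inhibition above about 80% in every replicate, not just on average, limit read from the data; inconclusive = at least half of replicates past the limit, but not all; inactive = fewer than half of replicates past the limit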
BB721 growth: retest Vibrio harveyi BB721 growth inhibition; shares compounds with AI-2 QS mod; OD600 absorbance, 9 h; growth inhibition, % at 7.5 µM; 3% of 750 active;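 active = every replicate shows growth inhibition above 50%; inconclusive = at least half but not all replicates above 50% inhibition; inactive = under half of replicates above 50% inhibition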
AI-2 QS JMH597: Vibrio harveyi AI-2 signaling luminescence modulation – JMH597 strain, confirmation; shares compounds with AI-2 QS mod; 97% of 750 active; Vibrio harveyi JMH597 AI-2 quorum sensing luminescence, 9 h; luxN and CqsS knockout, AI-2 only; AID 2736; inhibition, % at 7.5 µM;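 active = every replicate shows more than 75% inhibition of signal versus neutral control wells; inconclusive = half to three quarters of replicates exceed 75% inhibition; inactive = fewer than half of replicates exceed 75% inhibition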
Active calls of the source: *. In the library only some 2.9% were active in any assay of this set; here they are far more common.

For CC(C)CC(NC(N)=O)C(=O)NCCc1ccc(Cl)cc1Cl (configuration not stated) the results were RanGTP-Imp inh 0.9, Wee1 degr inh -0.4, AI-2 QS mod 10.1, KLK7 zymogen act -0.4, Runt-SMMHC FRET 2.6 and Runt-CBFb FRET 0.3.
For COc1cccc(C(=O)Nc2sc3c(c2C(=O)O)CCCC3)c1 the results were RanGTP-Imp inh 5.1, AI-2 QS mod 3.8 and KLK7 zymogen act -0.7.
Screening O=S(=O)(NCc1ccccc1)c1ccc(NC(=S)NCc2ccco2)cc1 returned RanGTP-Imp inh -2.0, AI-2 QS mod -97.4*, KLK7 zymogen act 0.2, JMH597 growth 15.8, BB721 const-QS lum 99.7*, BB721 growth -59.8 and AI-2 QS JMH597 99.8*.
`Nc1nc(SCC(=O)c2ccc(Oc3ccccc3)cc2)n[nH]1` gave RanGTP-Imp inh -4.8, Wee1 degr inh -0.4, AI-2 QS mod -94.5*, KLK7 zymogen act 0.1, Runt-SMMHC FRET -2.1, Runt-CBFb FRET 2.8, JMH597 growth 14.7, BB721 const-QS lum 96.9*, BB721 growth -86.5 and AI-2 QS JMH597 97.9*.
`CCOc1ccc(NC(=O)C2CCN(S(=O)(=O)c3cccnc3)CC2)cc1` gave RanGTP-Imp inh -1.4, Wee1 degr inh -0.8, AI-2 QS mod -86.3*, KLK7 zymogen act -0.1, Runt-SMMHC FRET 6.1, Runt-CBFb FRET 0.8, JMH597 growth 20.4, BB721 const-QS lum 95.0*, BB721 growth 14.2 and AI-2 QS JMH597 96.9*.
Screening O=C(c1cc2cc(Cl)ccc2[nH]1)N1CCN(Cc2ccc3c(c2)OCO3)CC1 returned RanGTP-Imp inh -2.4, AI-2 QS mod -94.2*, KLK7 zymogen act -0.5, JMH597 growth 18.0, BB721 const-QS lum 98.5*, BB721 growth -97.8 and AI-2 QS JMH597 98.9*.
Screening COc1ccc(CCn2c(=N)c(C(=O)NCc3ccco3)cc3c(=O)n4ccccc4nc32)cc1OC returned KLK7 zymogen act -2.0.
CCCCOc1ccc(C(=O)NC2CCCCN(Cc3ccc(C)cc3)C2=O)cc1 (configuration not stated) was read as KLK7 zymogen act 0.0.
Screening Cc1c(C(C)NC(=O)c2cc(COc3cccc4cnccc34)on2)cnn1C (configuration not stated) returned RanGTP-Imp inh 0.6, AI-2 QS mod -81.1*, KLK7 zymogen act 8.4, JMH597 growth 19.2, BB721 const-QS lum 80.5*, BB721 growth 18.3 and AI-2 QS JMH597 87.7*.
Screening COc1ccc(N2C(=O)c3n[nH]c(C)c3C2c2ccccc2)cc1 (configuration not stated) returned KLK7 zymogen act 0.3.
COc1cc(/C=C/C(=O)O)cc(S(=O)(=O)N(CC(C)C)CC(C)C)c1OC was read as RanGTP-Imp inh -4.2, Wee1 degr inh 4.8, AI-2 QS mod 43.0, KLK7 zymogen act -0.5, Runt-SMMHC FRET -2.8 and Runt-CBFb FRET -0.5.

Screens (PubChem BioAssay)
